This is an account of results in ChEMBL document CHEMBL2380295, “Structure-activity studies on the side chain of a simplified analog of aplysiatoxin (aplog-1) with anti-proliferative activity” (Bioorg Med Chem, 2013).

One data set relates to NCI-H460. The data set can be described thus: Growth inhibition of human NCI-H460 cells after 48 hrs by sulforhodamine B assay. The data set is classed as functional. The note with it: NCI-H460, 48 h. The procedure, abridged:
(§1)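 Yamori 39-line human cancer panel, NCI method with modifications. Cells plated in RPMI 1640 plus 5% FBS, attached overnight, then exposed 48 h to compound at 10^-8, 10^-7, 10^-6, 10^-5 and 10^-4 M. Sulforhodamine B staining read at 525 nm; % growth = 100[(T−T0)/(C−T0)] from duplicate-point averages, with T0 the time-zero absorbance. GI50 is the concentration giving 50.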
For orientation: Sulforhodamine B stains cellular protein and so reports cell mass.
For `CC1(C)CC[C@@H]2CC(=O)O[C@@H](CO)CC(=O)O[C@@H]3C[C@@H](CCCCc4cc(O)ccc4I)O[C@@]1(C3)O2`, growth was halved (GI50) at 10.5 µM.

A further data set relates to NCI-H226. Kind of data set: Growth inhibition of human NCI-H226 cells after 48 hrs by sulforhodamine B assay. The data set is classed as functional. The note with it: NCI-H226, 48 h. Put shortly: as §1
With `CC1(C)CC[C@@H]2CC(=O)O[C@@H](CO)CC(=O)O[C@@H]3C[C@@H](CCCCc4cc(O)ccc4I)O[C@@]1(C3)O2`, growth was halved (GI50) at 12.6 µM.

A further data set relates to NCI-H522. Kind of data set: Growth inhibition of human NCI-H522 cells after 48 hrs by sulforhodamine B assay. Particulars: NCI-H522, 48 h. Format: functional. Put shortly:
as §1
On to `CC1(C)CC[C@@H]2CC(=O)O[C@@H](CO)CC(=O)O[C@@H]3C[C@@H](CCCCc4cc(O)ccc4I)O[C@@]1(C3)O2`, for which the GI50 (usually the concentration giving 50% growth inhibition) is 11.7 µM.

The next data set deals with HCT-116. Kind of data set: Growth inhibition of human HCT116 cells after 48 hrs by sulforhodamine B assay. The data set is classed as functional. The note with it: HCT-116, 48 h. The procedure, abridged:
as §1
As to `CC1(C)CC[C@@H]2CC(=O)O[C@@H](CO)CC(=O)O[C@@H]3C[C@@H](CCCCc4cc(O)ccc4I)O[C@@]1(C3)O2`, the GI50 was 10.5 µM.

Another data set has as its system NCI-H23. The data set can be described thus: Growth inhibition of human NCI-H23 cells after 48 hrs by sulforhodamine B assay. The data set is classed as functional. The note with it: NCI-H23, 48 h. Put shortly: as §1
Compound `CC1(C)CC[C@@H]2CC(=O)O[C@@H](CO)CC(=O)O[C@@H]3C[C@@H](CCCCc4cc(O)ccc4I)O[C@@]1(C3)O2` gave a GI50 of 7.94 µM.

The next data set relates to HCT-15. The data set can be described thus: Growth inhibition of human HCT15 cells after 48 hrs by sulforhodamine B assay. The data set is classed as functional. The note with it: HCT-15, 48 h. The procedure, abridged: as §1
In turn, `CC1(C)CC[C@@H]2CC(=O)O[C@@H](CO)CC(=O)O[C@@H]3C[C@@H](CCCCc4cc(O)ccc4I)O[C@@]1(C3)O2` showed a GI50 of 15.1 µM.

In another data set the test system is KM12. Kind of data set: Growth inhibition of human KM12 cells after 48 hrs by sulforhodamine B assay. Particulars: KM12, 48 h. Format: functional. The procedure, abridged: as §1
On to `CC1(C)CC[C@@H]2CC(=O)O[C@@H](CO)CC(=O)O[C@@H]3C[C@@H](CCCCc4cc(O)ccc4I)O[C@@]1(C3)O2`, for which growth was halved (GI50) at 10.5 µM.

For a further data set, the system named is HT-29. Kind of data set: Growth inhibition of human HT-29 cells after 48 hrs by sulforhodamine B assay. The note with it: HT-29, 48 h. The data set is classed as functional. Put shortly: as §1
On to `CC1(C)CC[C@@H]2CC(=O)O[C@@H](CO)CC(=O)O[C@@H]3C[C@@H](CCCCc4cc(O)ccc4I)O[C@@]1(C3)O2`, for which it took 13.8 µM to inhibit growth by half (GI50).

The next data set has as its system SNB-78. The data set can be described thus: Growth inhibition of human SNB78 cells after 48 hrs by sulforhodamine B assay. Format: functional. The note with it: SNB-78, 48 h. Put shortly:
as §1
Compound `CC1(C)CC[C@@H]2CC(=O)O[C@@H](CO)CC(=O)O[C@@H]3C[C@@H](CCCCc4cc(O)ccc4I)O[C@@]1(C3)O2` gave a GI50 of 15.1 µM.

System in a further data set: not listed separately
The data set can be described thus: Growth inhibition of human HCC2998 cells after 48 hrs by sulforhodamine B assay. The data set is classed as functional. Particulars: HCC 2998, 48 h. The procedure, abridged:
as §1
For `CC1(C)CC[C@@H]2CC(=O)O[C@@H](CO)CC(=O)O[C@@H]3C[C@@H](CCCCc4cc(O)ccc4I)O[C@@]1(C3)O2`, the GI50 was 0.891 µM.

The next data set relates to SF-539. Kind of data set: Growth inhibition of human SF539 cells after 48 hrs by sulforhodamine B assay. The data set is classed as functional. The note with it: SF-539, 48 h. The procedure, abridged:
as §1
Turning to `CC1(C)CC[C@@H]2CC(=O)O[C@@H](CO)CC(=O)O[C@@H]3C[C@@H](CCCCc4cc(O)ccc4I)O[C@@]1(C3)O2`, the GI50 is 11 µM.

The subject of the next data set is SNB-75. Kind of data set: Growth inhibition of human SNB75 cells after 48 hrs by sulforhodamine B assay. The data set is classed as functional. The note with it: SNB-75, 48 h. The procedure, abridged: as §1
As for `CC1(C)CC[C@@H]2CC(=O)O[C@@H](CO)CC(=O)O[C@@H]3C[C@@H](CCCCc4cc(O)ccc4I)O[C@@]1(C3)O2`, growth was halved (GI50) at 10.5 µM.

Another data set concerns SF-295. The data set can be described thus: Growth inhibition of human SF295 cells after 48 hrs by sulforhodamine B assay. Particulars: SF-295, 48 h. The data set is classed as functional. The procedure, abridged: as §1
The compound `CC1(C)CC[C@@H]2CC(=O)O[C@@H](CO)CC(=O)O[C@@H]3C[C@@H](CCCCc4cc(O)ccc4I)O[C@@]1(C3)O2` had a GI50 of 6.31 µM.

For the next data set, the system named is U-251. Kind of data set: Growth inhibition of human U251 cells after 48 hrs by sulforhodamine B assay. The data set is classed as functional. The note with it: U-251, 48 h. Put shortly:
as §1
`CC1(C)CC[C@@H]2CC(=O)O[C@@H](CO)CC(=O)O[C@@H]3C[C@@H](CCCCc4cc(O)ccc4I)O[C@@]1(C3)O2` gave a concentration for 50% growth inhibition (GI50) of 12.9 µM.

The next data set concerns SF-268. The data set can be described thus: Growth inhibition of human SF268 cells after 48 hrs by sulforhodamine B assay. The data set is classed as functional. Particulars: SF-268, 48 h. The procedure, abridged:
as §1
`CC1(C)CC[C@@H]2CC(=O)O[C@@H](CO)CC(=O)O[C@@H]3C[C@@H](CCCCc4cc(O)ccc4I)O[C@@]1(C3)O2` showed a GI50 of 13.8 µM.

For a further data set, the system named is MCF7. The data set can be described thus: Growth inhibition of human MCF7 cells after 48 hrs by sulforhodamine B assay. The data set is classed as functional. Particulars: MCF7, 48 h. The procedure, abridged:
as §1
`CC1(C)CC[C@@H]2CC(=O)O[C@@H](CO)CC(=O)O[C@@H]3C[C@@H](CCCCc4cc(O)ccc4I)O[C@@]1(C3)O2`: the concentration for 50% growth inhibition (GI50) is 13.8 µM.

In another data set the test system is MDA-MB-231. The data set can be described thus: Growth inhibition of human MDA-MB-231 cells after 48 hrs by sulforhodamine B assay. The note with it: MDA-MB-231, 48 h. Format: functional. Put shortly:
as §1
In the case of `CC1(C)CC[C@@H]2CC(=O)O[C@@H](CO)CC(=O)O[C@@H]3C[C@@H](CCCCc4cc(O)ccc4I)O[C@@]1(C3)O2`, the GI50 was 1.55 µM.

System in another data set: not listed separately
Kind of data set: Growth inhibition of human BSY1 cells after 48 hrs by sulforhodamine B assay. The note with it: BSY-1, 48 h. Format: functional. Put shortly: as §1
Consider `CC1(C)CC[C@@H]2CC(=O)O[C@@H](CO)CC(=O)O[C@@H]3C[C@@H](CCCCc4cc(O)ccc4I)O[C@@]1(C3)O2`, for which halving of growth (GI50) required 9.77 µM.

System in another data set: not listed separately
The data set can be described thus: Growth inhibition of human HBC5 cells after 48 hrs by sulforhodamine B assay. Format: functional. Particulars: HBC5, 48 h. The procedure, abridged: as §1
As to `CC1(C)CC[C@@H]2CC(=O)O[C@@H](CO)CC(=O)O[C@@H]3C[C@@H](CCCCc4cc(O)ccc4I)O[C@@]1(C3)O2`, the GI50 was 15.8 µM.

System in another data set: not listed separately
Kind of data set: Growth inhibition of human HBC4 cells after 48 hrs by sulforhodamine B assay. The data set is classed as functional. Particulars: HBC4, 48 h. The procedure, abridged: as §1
Compound `CC1(C)CC[C@@H]2CC(=O)O[C@@H](CO)CC(=O)O[C@@H]3C[C@@H](CCCCc4cc(O)ccc4I)O[C@@]1(C3)O2` had a GI50 of 0.158 µM.

System in the next data set: not listed separately
Kind of data set: Octanol-water partition coefficient, log P of the compound by HPLC analysis. The data set is classed as physicochemical.
Settings: not given
Put shortly:
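log P was estimated from HPLC retention, with column dead time measured using unretained formamide.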
In the case of `CC1(C)CC[C@@H]2CC(=O)O[C@@H](CO)CC(=O)O[C@@H]3C[C@@H](CCCCc4cc(O)ccc4I)O[C@@]1(C3)O2`, the logP (usually a log measure of how a compound divides between an organic and an aqueous phase) came out at 4.2.

Another data set deals with T1, Protein kinase C delta type (Homo sapiens, UniProt Q05655). Kind of data set: Inhibition of [3H]PDBu binding to PKCdelta-C1A domain peptide (unknown origin).
T1 sequence (Q05655 whole entry, the tested form may be a part): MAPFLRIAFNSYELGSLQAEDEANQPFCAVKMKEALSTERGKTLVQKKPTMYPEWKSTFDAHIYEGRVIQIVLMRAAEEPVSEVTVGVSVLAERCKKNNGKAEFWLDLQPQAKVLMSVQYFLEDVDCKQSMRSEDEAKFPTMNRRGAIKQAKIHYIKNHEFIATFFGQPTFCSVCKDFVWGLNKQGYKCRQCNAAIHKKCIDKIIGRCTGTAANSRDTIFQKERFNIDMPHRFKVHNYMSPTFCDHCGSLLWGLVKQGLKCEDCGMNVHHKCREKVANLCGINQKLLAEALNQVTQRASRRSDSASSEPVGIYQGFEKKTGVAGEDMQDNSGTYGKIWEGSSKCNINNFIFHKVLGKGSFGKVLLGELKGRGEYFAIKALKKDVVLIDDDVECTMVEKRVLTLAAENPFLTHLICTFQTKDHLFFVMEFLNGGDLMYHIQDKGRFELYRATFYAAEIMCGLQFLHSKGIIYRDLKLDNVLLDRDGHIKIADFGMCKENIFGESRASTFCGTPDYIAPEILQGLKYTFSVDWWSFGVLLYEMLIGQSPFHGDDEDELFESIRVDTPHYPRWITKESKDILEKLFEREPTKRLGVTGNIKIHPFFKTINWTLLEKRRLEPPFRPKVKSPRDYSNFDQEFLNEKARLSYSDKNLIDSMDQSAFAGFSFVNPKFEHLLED
Settings: not given
Put shortly:
(§2)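 Competitive [3H]PDBu binding used 14 or 40 nM PKCδ C1 peptide and 20 nM [3H]PDBu (19.6 Ci/mmol), in 50 mM Tris-maleate (pH 7.4 at 4 °C) with 50 µg/mL phosphatidylserine, 3 mg/mL bovine γ-globulin and varied inhibitor concentrations. IC50 was taken as 50% inhibition of specific binding. Ki was derived by the Sharkey–Blumberg method.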
On to `CC1(C)CC[C@@H]2CC(=O)O[C@@H](CO)CC(=O)O[C@@H]3C[C@@H](CCCCc4cc(O)ccc4I)O[C@@]1(C3)O2`, for which the affinity corresponds to a Ki of 0.11 µM.

A further data set deals with T1, Protein kinase C delta type. Kind of data set: Inhibition of [3H]PDBu binding to PKCdelta-C1B domain peptide (unknown origin).
Settings: not given
Put shortly: as §2
Take `CC1(C)CC[C@@H]2CC(=O)O[C@@H](CO)CC(=O)O[C@@H]3C[C@@H](CCCCc4cc(O)ccc4I)O[C@@]1(C3)O2`: the affinity corresponds to a Ki of 0.0046 µM.
